Measurements from ChEMBL document CHEMBL1142929, “The use of aminoglycoside derivatives to study the mechanism of aminoglycoside 6'-N-acetyltransferase and the role of 6'-NH2 in antibacterial activity” (2007).
Active and inactive are the calls of the source. The rule behind the calls is not given here.

What was measured:
Escherichia coli [1] = test: Antibacterial activity against kanamycin-resistant Escherichia coli JR67 at 30 ug/disc […]; format: functional, organism-based
Escherichia coli [2] = test: Antibacterial activity against kanamycin-resistant Escherichia coli JR66 at 30 ug/disc […]; format: functional, organism-based
Staphylococcus aureus = test: Antibacterial activity against Staphylococcus aureus at 30 ug/disc […]; format: functional, organism-based; settings: in the assay text read “paper disc method” for “dilution method”
How it was run: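 Disc diffusion on LB solid medium with 30 µg compound per paper disc; growth inhibition of the S. aureus strain (sensitive to usual antibiotics) scored visually.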

Escherichia coli [3] = test: Antibacterial activity against gentamycin-resistant Escherichia coli JR88 at 30 ug/disc […]; format: functional, organism-based
Escherichia coli [4] = test: Antimicrobial activity against Escherichia coli MG1655 by dilution method; format: functional
How it was run: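 MIC by standard broth dilution: overnight MG1655 cultures in LB (aminoglycoside-sensitive strain) diluted 100-fold, growth read as OD at 600 nm.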

Enterococcus faecium = test: Inhibition of Enterococcus faecium aminoglycoside 6'-N-acetyltransferase
Escherichia coli [5] = test: Antibacterial activity against kanamycin-resistant Escherichia coli pETAACWT at 30 ug/disc […]; format: functional, organism-based
Escherichia coli [6] = test: Antibacterial activity against kanamycin-resistant Escherichia coli pSF815A-1 at 30 ug/disc […]; format: functional, organism-based

Row | SMILES | Activity (Escherichia coli [1]) | Activity (Escherichia coli [2]) | Activity (Staphylococcus aureus) | Activity (Escherichia coli [3]) | MIC (Escherichia coli [4]) | Activity (Enterococcus faecium) | Activity (Escherichia coli [5]) | Activity (Escherichia coli [6])
1 | NCC(=O)NC[C@H]1O[C@H](O[C@H]2[C@H](O)[C@@H](O)[C@H](N)C[C@@H]2N)[C@H](N)[C@@H](O)[C@@H]1O | inactive | inactive | inactive | inactive | < 50 µg/mL | inactive | inactive | 
2 | N[C@H]1[C@@H](O[C@H]2[C@H](O)[C@@H](O)[C@H](N)C[C@@H]2N)O[C@H](CNC(=O)c2ccccc2)[C@@H](O)[C@@H]1O | inactive | inactive | inactive | inactive |  | inactive | inactive | inactive
3 | N[C@H]1[C@@H](O[C@H]2[C@H](O)[C@@H](O)[C@H](N)C[C@@H]2N)O[C@H](CNC(=O)CO)[C@@H](O)[C@@H]1O | inactive | inactive | inactive | inactive | < 25 µg/mL | inactive | inactive | 
4 | N[C@H]1[C@@H](O[C@H]2[C@H](O)[C@@H](O)[C@H](N)C[C@@H]2N)O[C@H](CNC(=O)CS)[C@@H](O)[C@@H]1O | inactive | inactive | inactive | inactive |  | inactive | inactive | 
5 | NC[C@H]1O[C@H](O[C@H]2[C@H](O)[C@@H](O)[C@H](N)C[C@@H]2N)[C@H](N)[C@@H](O)[C@@H]1O [NEAMINE] |  |  |  |  | < 6.25 µg/mL |  |  | 
6 | NCCC(=O)NC[C@H]1O[C@H](O[C@H]2[C@H](O)[C@@H](O)[C@H](N)C[C@@H]2N)[C@H](N)[C@@H](O)[C@@H]1O | inactive | inactive | inactive | inactive |  | inactive | inactive | 
7 | C#CCC(=O)NC[C@H]1O[C@H](O[C@H]2[C@H](O)[C@@H](O)[C@H](N)C[C@@H]2N)[C@H](N)[C@@H](O)[C@@H]1O | inactive | inactive | inactive | inactive |  | inactive | inactive | 
8 | [N-]=[N+]=NCC(=O)NC[C@H]1O[C@H](O[C@H]2[C@H](O)[C@@H](O)[C@H](N)C[C@@H]2N)[C@H](N)[C@@H](O)[C@@H]1O | inactive | inactive | inactive | inactive |  | inactive | inactive | 
9 | N[C@H]1[C@@H](O[C@H]2[C@H](O)[C@@H](O)[C@H](N)C[C@@H]2N)O[C@H](CNC(=O)Cc2cccc3ccccc23)[C@@H](O)[C@@H]1O | inactive | inactive | inactive | inactive |  | inactive | inactive | 
